Experimental data published in ChEMBL document CHEMBL4613269, “2-((4-Arylpiperazin-1-yl)methyl)benzonitrile Derivatives as Orally Available Inhibitors of Hepatitis C Virus with a Novel Mechanism of Action” (J Med Chem, 2020).
Activity calls are given as the source filed them. The calls are words filed in the database; no cut-off is given here.

Assays:
Hepatitis C virus [1] = experiment: Antiviral activity against HCV J6/JFH/JC1 infected in human Huh7.5 cells incubated for 72 hrs by In-Cell Western assay; format: functional, organism-based, Hepacivirus hominis; conditions: J6/JFH/JC1, Huh7.5, 72 h
Summary of the method: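 Huh7.5 cells infected with HCVcc (MOI 0.1) and treated with compound at the same time for 72 h. Cells fixed with PFA, permeabilized, then stained for HCV Core and GAPDH with IR-dye secondaries. Core signal normalized to GAPDH. Eight-step 1:5 dilutions in triplicate; EC50 by Reed & Muench; mean of three experiments.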

Hepatitis C virus [2] = experiment: Antiviral activity against HCV GS4.3 infected in human Huh7.5 cells assessed as reduction in viral NS3 protein levels at 0.1 to 5 uM incubated for 14 days by Western blot assay; format: functional, organism-based; conditions: Hepacivirus hominis
Hepatitis C virus [3] = experiment: Antiviral activity against HCV GS4.3 infected in human Huh7.5 cells assessed as […] at 0.008 to 1 uM pre-incubated with drug for 2 hrs before viral infection and measured after 72 hrs by Western blot assay; format: functional, organism-based; conditions: Hepacivirus hominis
Hepatitis C virus [4] = experiment: Antiviral activity against HCV with wild type glycoprotein E1 infected in human Huh7.5 cells assessed as reduction in viral RNA levels incubated for 72 hrs by qRT-PCR analysis; format: functional, organism-based, Hepacivirus hominis; conditions: Huh7.5, 72 h
Summary of the method: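 Huh7.5 cells seeded 24 h, then infected with wild-type (or mutant) HCV with compound added at the same time. Incubated 72 h. Intracellular HCV RNA measured by qRT-PCR, 2^-ΔCt method, normalized to GAPDH. Eight-step 1:5 serial dilutions in triplicate; EC50 by Reed & Muench; three independent experiments.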

Hepatitis C virus [5] = experiment: Antiviral activity against HCV with glycoprotein E1 F291V mutant infected in human Huh7.5 cells assessed as reduction in viral RNA levels incubated for 72 hrs by qRT-PCR analysis; format: functional, organism-based, Hepacivirus hominis
Summary of the method: (§1)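 Huh7.5 cells seeded at 3×10^4/cm², infected 24 h later with wild-type or mutant HCV stock while compound or solvent was added at the same time. Intracellular HCV RNA measured by qRT-PCR at 72 h, normalised to GAPDH, 2^-ΔCT method. EC50 by Reed & Muench from eight-step 1:5 serial dilutions, triplicate wells.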

Influenza A virus = experiment: Antiviral activity against influenza A virus H3N2/95-359 infected in MDCK cells assessed as reduction in virus-induced cytopathic effect incubated for 48 hrs by Reed-Muench method; format: functional, organism-based; conditions: H3N2/95-359, MDCK
[6] = Cytotoxicity in MDCK cells assessed as reduction in cell viability; format: cell-based, Canis lupus familiaris; conditions: dog
[7] = Selectivity index, ratio of CC50 for cytotoxicity in African green monkey Vero cells to EC50 for Antiviral activity against Coxsackievirus B3 infected in Vero cells; format: toxicity, cell-based; conditions: read-out: Ratio CC50/EC50
[8] = Selectivity index, ratio of CC50 for cytotoxicity in African green monkey Vero E6 cells to EC50 for Antiviral activity against Zika virus infected in Vero E6 cells; format: toxicity, cell-based, Vero C1008; conditions: read-out: Ratio CC50/EC50
Hepatitis C virus [9] = experiment: Synergistic antiviral activity against HCV infected in human Huh7.5 cells assessed as reduction in HCV core protein level by measuring (q) value at 0.1 uM in presence of 0.025 uM simeprevir incubated for 72 hrs by Western blot assay based Webb method relative to control; format: functional, Hepacivirus hominis
Summary of the method: (§2)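 Huh7.5 cells in 6-well plates were infected with HCV in the presence of 0.1 μM test compound combined with simeprevir 0.025 μM, sofosbuvir 0.1 μM or daclatasvir 0.016 nM. Western blot at 72 h gave HCV core protein relative to actin, normalized to control. q calculated by Webb's method (q<1 antagonism, =1 addition, >1 synergy); over 3 independent experiments.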

Hepatitis C virus [10] = experiment: Antiviral activity against HCV expressing NS3 A156T mutant by qRT-PCR analysis based by Reed-Muench method; format: functional, organism-based, Hepacivirus hominis; summary of the method: as §1
Hepatitis C virus [11] = experiment: Synergistic antiviral activity against HCV infected in human Huh7.5 cells assessed as reduction in HCV core protein level by measuring (q) value at 0.1 uM in presence of 0.016 nM daclatasvir incubated for 72 hrs by Western blot assay based Webb method relative to control; format: functional, Hepacivirus hominis; summary of the method: as §2
Hepatitis C virus [12] = experiment: Synergistic antiviral activity against HCV infected in human Huh7.5 cells assessed as reduction in HCV core protein level by measuring (q) value at 0.1 uM in presence of 0.1 uM sofosbuvir incubated for 72 hrs by Western blot assay based Webb method relative to control; format: functional, Hepacivirus hominis; summary of the method: as §2
[13] = Toxicity in Kunming mouse assessed as effect on body weight at 250 to 1000 mg/kg dosed via single oral gavage and measured on day 7 post treatment; format: organism-based; conditions: in vivo
Summary of the method: (§3)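 Kunming mice, 4 groups of n = 6 (3 male, 3 female). Fasted from 12 h before to 1 h after dosing. Single oral gavage of 250, 500 or 1000 mg/kg suspended in 0.5% CMC-Na, or vehicle alone. Followed for 7 days: survival, body weight before and at day 7. Day-7 blood taken for AST, ALT, urea nitrogen and creatinine.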

[14] = Toxicity in Kunming mouse assessed as effect on ALT level at 250 to 1000 mg/kg dosed via single oral gavage and measured on day 7 post treatment; format: organism-based; conditions: in vivo; summary of the method: as §3
[15] = Toxicity in Kunming mouse assessed as effect on blood urea nitrogen level at 250 to 1000 mg/kg dosed via single oral gavage and measured on day 7 post treatment; format: organism-based; conditions: in vivo; summary of the method: as §3
[16] = Cmax in Sprague-Dawley rat at 5 mg/kg, iv measured after 0.08 to 72 hrs post dose by LC-MS/MS analysis; format: ADME, organism-based; design: dose 5 mg/kg, route intravenous; conditions: in vivo
Summary of the method: (§4)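 Single dose to fasted (12 h) animals: oral gavage 15 mg/kg as suspension in 0.5% CMC-Na, or iv 5 mg/kg dissolved in citric acid buffer pH 5.0 with 2.5% DMSO. Jugular vein blood on heparin at 0.08 (iv only) to 72 h. Plasma assayed by LC-MS/MS; parameters from noncompartmental analysis.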

[17] = Half life in Sprague-Dawley rat at 15 mg/kg, po measured after 0.08 to 72 hrs post dose by LC-MS/MS analysis; format: ADME, organism-based; conditions: in vivo; summary of the method: as §4
[18] = Tmax in Sprague-Dawley rat at 15 mg/kg, po measured after 0.08 to 72 hrs post dose by LC-MS/MS analysis; format: ADME, organism-based; conditions: in vivo
[19] = Drug level in Sprague-Dawley rat at 15 mg/kg, po measured after 24 hrs post dose by LC-MS/MS analysis; format: ADME, organism-based; conditions: in vivo, read-out: Drug uptake; summary of the method: as §4
[20] = Oral bioavailability in Sprague-Dawley rat at 5 mg/kg measured after 0.08 to 72 hrs after dose by LC-MS/MS analysis; format: ADME, organism-based; conditions: in vivo
[21] = Cmax in beagle dog at 5 mg/kg, iv measured after 0.08 to 72 hrs post dose by LC-MS/MS analysis; format: ADME, organism-based, Canis lupus familiaris; design: dose 5 mg/kg, route intravenous; conditions: in vivo; summary of the method: as §4
[22] = Drug level in beagle dog at 5 mg/kg, iv measured after 24 hrs post dose by LC-MS/MS analysis; format: ADME, organism-based, Canis lupus familiaris; conditions: in vivo, read-out: Drug uptake; summary of the method: as §4
[23] = Tmax in beagle dog at 15 mg/kg, po measured after 0.08 to 72 hrs post dose by LC-MS/MS analysis; format: ADME, organism-based, Canis lupus familiaris; conditions: in vivo
[24] = AUC (0 to 72 hrs) in beagle dog at 15 mg/kg, po measured after 0.08 to 72 hrs post dose by LC-MS/MS analysis; format: ADME, organism-based, Canis lupus familiaris; design: time < 72 hr, dose 15 mg/kg, route oral; conditions: in vivo; summary of the method: as §4
[25] = Drug level in beagle dog at 15 mg/kg, po measured after 24 hrs post dose by LC-MS/MS analysis; format: ADME, organism-based, Canis lupus familiaris; conditions: in vivo, read-out: Drug uptake; summary of the method: as §4
[26] = Drug level in beagle dog at 15 mg/kg, po measured after 72 hrs post dose by LC-MS/MS analysis; format: ADME, organism-based, Canis lupus familiaris; conditions: in vivo, read-out: Drug uptake; summary of the method: as §4

**Q.** With `CN(C)CCN(C)c1ccc(C#N)c(CN2CCN(c3ccc(Cl)cc3)CC2)c1` as the compound, how does the EC50 (Hepatitis C virus [1]) read?
**A.** 83 to 125 nM

**Q.** What about the Activity (Hepatitis C virus [2]) of the same compound?
**A.** inactive

**Q.** And the Activity (Hepatitis C virus [3])?
**A.** inactive

**Q.** And the EC50 (Hepatitis C virus [4])?
**A.** 6 nM

**Q.** What about the EC50 (Hepatitis C virus [5]) of the same compound?
**A.** 120 nM

**Q.** What about the EC50 (Influenza A virus) of the same compound?
**A.** > 2470 nM

**Q.** What about the CC50 [6] of the same compound?
**A.** 4280 nM

**Q.** What about the selectivity ratio [7] of the same compound?
**A.** 3

**Q.** And the selectivity ratio [8]?
**A.** 3

**Q.** What about the Ratio (Hepatitis C virus [9]) of the same compound?
**A.** 1.05

**Q.** What about the EC50 (Hepatitis C virus [10]) of the same compound?
**A.** 1.9 nM

**Q.** And the Ratio (Hepatitis C virus [11])?
**A.** 1.27

**Q.** What about the Ratio (Hepatitis C virus [12]) of the same compound?
**A.** 1.08

**Q.** What about the Activity [13] of the same compound?
**A.** Non-Toxic

**Q.** What about the Activity [14] of the same compound?
**A.** Non-Toxic

**Q.** And the Activity [15]?
**A.** Non-Toxic

**Q.** And the Cmax [16]?
**A.** 617 ng/mL

**Q.** And the half-life [17]?
**A.** 12.8 h

**Q.** What about the Tmax [18] of the same compound?
**A.** 3.08 h

**Q.** And the concentration at 24 h [19]?
**A.** 119 ng/mL

**Q.** What about the bioavailability [20] of the same compound?
**A.** 39%

**Q.** What about the Cmax [21] of the same compound?
**A.** 532 ng/mL

**Q.** And the concentration at 24 h [22]?
**A.** 6.16 ng/mL

**Q.** What about the Tmax [23] of the same compound?
**A.** 3 h

**Q.** And the AUC(0-t) at 72 h [24]?
**A.** 1280 ng·h/mL

**Q.** And the concentration at 24 h [25]?
**A.** 15.6 ng/mL

**Q.** And the concentration at 72 h [26]?
**A.** 0.69 ng/mL
